Measurements reported in ChEMBL document CHEMBL1130345, “A technetium-99m SPECT imaging agent which targets the dopamine transporter in primate brain” (J Med Chem, 1997).
“And” between values parts separate entries of the source, which are not always exact repeats. Identical values can stand only once.

Key:
Macaca fascicularis = species on record: Macaca fascicularis; assay: Relative affinity for dopamine and serotonin transporters
[1] = biological target: Sodium-dependent serotonin transporter; assay: Inhibition of [3H]- citalopram binding to serotonin transporter of Cynomolgus monkey caudate-putamen; assay type: tissue-based
Method in brief: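 Caudate-putamen membranes (washed in 50 mM Tris-HCl pH 7.4, 3800g spins) incubated at 4 mg original wet tissue/mL with 1 nM [3H]citalopram and 7–14 competitor concentrations in 50 mM Tris-HCl/100 mM NaCl pH 7.4, 2 h at 0–4 °C. Filtered on polyethylenimine-soaked GF/B filters, scintillation counting. Nonspecific binding defined with 1 μM fluoxetine. IC50 computed by EBDA; independent experiments in triplicate.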

[2] = biological target: Sodium-dependent dopamine transporter (Macaca fascicularis, UniProt Q9GJT6); assay: Inhibition of [3H]WIN-35428 binding to dopamine transporter using of Cynomolgus monkey caudate-putamen; assay type: tissue-based
Sequence of Sodium-dependent dopamine transporter (Q9GJT6 whole entry): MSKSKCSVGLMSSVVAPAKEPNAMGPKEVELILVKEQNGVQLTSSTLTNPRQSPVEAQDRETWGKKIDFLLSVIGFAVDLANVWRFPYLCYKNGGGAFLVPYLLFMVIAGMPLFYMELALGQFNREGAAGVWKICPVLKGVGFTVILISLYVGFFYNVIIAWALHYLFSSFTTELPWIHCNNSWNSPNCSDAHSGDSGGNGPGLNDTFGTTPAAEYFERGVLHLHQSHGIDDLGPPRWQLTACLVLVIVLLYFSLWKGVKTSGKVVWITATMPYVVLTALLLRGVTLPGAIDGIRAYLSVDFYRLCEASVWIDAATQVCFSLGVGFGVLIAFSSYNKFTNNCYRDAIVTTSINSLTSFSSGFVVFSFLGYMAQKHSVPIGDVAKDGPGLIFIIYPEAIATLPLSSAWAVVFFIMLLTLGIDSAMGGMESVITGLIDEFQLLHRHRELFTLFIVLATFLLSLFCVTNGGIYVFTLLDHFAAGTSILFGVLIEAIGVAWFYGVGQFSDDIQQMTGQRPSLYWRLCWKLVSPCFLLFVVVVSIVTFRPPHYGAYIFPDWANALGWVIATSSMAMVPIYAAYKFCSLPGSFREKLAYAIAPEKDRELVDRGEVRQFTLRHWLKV
Method in brief: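 Caudate-putamen membranes (washed in 50 mM Tris-HCl pH 7.4, 3800g spins) incubated at 4 mg original wet tissue/mL with 0.3 nM [3H]WIN35,428 and 7–14 competitor concentrations in 50 mM Tris-HCl/100 mM NaCl pH 7.4, 2 h at 0–4 °C. Filtered on BSA-soaked GF/B filters, scintillation counting. Nonspecific binding defined with 30 μM (–)-cocaine. IC50 computed by EBDA; independent experiments in triplicate.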

**Q.** Which Ratio (Macaca fascicularis) does the source give for “[N-[2-[(3'-N'-PROPYL-3''ALPHA-(BIS(4-FLUORORPHENYL)METHOXY)TROPANE-2''BETA-CARBOXYLIC ACID METHYL ESTER)(2-MERCAPTOETHYL)AMINO]ACETYL]-2-AMINOETHANETHIOLATO]RHENIUM(V) OXIDE (DIASTEREOMERIC MIX) [listing 1 of 2 here]” here?
**A.** 90

**Q.** What does the source list for `COC(=O)C1C(c2ccc(F)cc2)CC2CCC1N2CCCc1ccccc1` (stereo not given)?
**A.** IC50 [1]: 133 nM; Ratio (Macaca fascicularis): 95; IC50 [2]: 1.4 nM

**Q.** For “[N-[2-[(3'-N'-PROPYL-3''ALPHA-(BIS(4-FLUORORPHENYL)METHOXY)TROPANE-2''BETA-CARBOXYLIC ACID METHYL ESTER)(2-MERCAPTOETHYL)AMINO]ACETYL]-2-AMINOETHANETHIOLATO]RHENIUM(V) OXIDE (DIASTEREOMERIC MIX) [listing 2 of 2 here]”, which IC50 [2] is on record?
**A.** 482 nM and 616 nM and 343 nM

**Q.** Which results are given for `COC(=O)C1C(c2ccc(F)cc2)CC2CCC1N2CCCCCc1ccccc1` (stereo not given)?
**A.** IC50 [1]: 49.9 nM; Ratio (Macaca fascicularis): 15; IC50 [2]: 3.4 nM

**Q.** Which results are given for `COC(=O)C1C(c2ccc(F)cc2)CC2CCC1N2Cc1ccccc1` (stereo not given)?
**A.** IC50 [1]: 1070 nM; Ratio (Macaca fascicularis): 18; IC50 [2]: 58.9 nM

**Q.** What does the source list for `COC(=O)[C@@H]1C2CCC(C[C@@H]1OC(c1ccc(F)cc1)c1ccc(F)cc1)N2CCCCCc1ccccc1` (stereo not given in full)?
**A.** IC50 [1]: 550 nM; Ratio (Macaca fascicularis): 6

**Q.** How did the IC50 [1] turn out when `COC(=O)[C@@H]1C2CCC(C[C@@H]1OC(c1ccc(F)cc1)c1ccc(F)cc1)N2CCCc1ccccc1` (stereo not given in full) was run?
**A.** 19.7 nM

**Q.** Which IC50 [1] does the source give for `COC(=O)[C@@H]1C2CCC(C[C@@H]1OC(c1ccc(F)cc1)c1ccc(F)cc1)N2Cc1ccccc1` (stereo not given in full) here?
**A.** 4970 nM
